pIC50: −log10 of the molar value.
Columns and labels:
[1] = target: T1, Prostaglandin G/H synthase 1 (Ovis aries, UniProt P05979); experiment: Inhibition of ovine COX1 assessed as reduction in PGH2 production by enzyme immunoassay
T1 sequence (P05979 whole entry): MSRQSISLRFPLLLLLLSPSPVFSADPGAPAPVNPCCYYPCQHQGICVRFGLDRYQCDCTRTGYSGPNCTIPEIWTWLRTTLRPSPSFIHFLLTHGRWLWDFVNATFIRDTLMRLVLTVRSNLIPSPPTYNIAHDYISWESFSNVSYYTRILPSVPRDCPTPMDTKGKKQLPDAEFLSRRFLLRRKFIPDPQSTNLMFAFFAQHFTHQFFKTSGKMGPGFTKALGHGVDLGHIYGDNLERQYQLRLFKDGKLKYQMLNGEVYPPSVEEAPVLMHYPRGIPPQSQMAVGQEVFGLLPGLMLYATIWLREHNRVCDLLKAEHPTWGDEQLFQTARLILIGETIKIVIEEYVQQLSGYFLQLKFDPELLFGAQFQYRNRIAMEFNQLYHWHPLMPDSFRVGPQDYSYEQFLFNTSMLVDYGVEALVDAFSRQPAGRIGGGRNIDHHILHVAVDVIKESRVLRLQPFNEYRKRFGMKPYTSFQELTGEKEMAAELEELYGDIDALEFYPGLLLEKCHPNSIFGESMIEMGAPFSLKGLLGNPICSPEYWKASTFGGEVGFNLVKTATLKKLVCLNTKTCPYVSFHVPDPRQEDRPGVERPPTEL

Rattus norvegicus [2] = experiment: Antiinflammatory activity in Sprague-Dawley rat assessed as inhibition of carrageenan-induced paw edema at 70 mg/kg, po pretreated for 1 hr followed by carrageenan challenge and measured after 4 hrs by plethysmometer relative to control; type: functional
Procedure, shortened: (§1)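 Modified Winter's method in young adult male Sprague-Dawley rats (160-200 g, groups of six), starved 24 h. Oral dose given 1 h before subplantar injection of 0.1 mL 1% carrageenan in sterile pyrogen-free 0.9% NaCl. Paw volume measured by water displacement plethysmometry before and at 3 and 4 h. % inhibition vs controls; mean ± S.E.M.; unpaired one-tailed Student's t-test.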

Rattus norvegicus [3] = experiment: Antiinflammatory activity in Sprague-Dawley rat assessed as inhibition of carrageenan-induced paw edema at 70 mg/kg, po pretreated for 1 hr followed by carrageenan challenge and measured after 3 hrs by plethysmometer relative to control; type: functional; procedure, shortened: as §1
Rattus norvegicus [4] = experiment: Toxicity in Sprague-Dawley rat at 70 mg/kg, po; type: organism-based; settings: in vivo
Rattus norvegicus [5] = experiment: Ulcerogenicity in Sprague-Dawley rat assessed as hyperemia at 70 mg/kg, po measured after 4 hrs; type: toxicity, organism-based; settings: in vivo
Procedure, shortened: (§2)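 Male Sprague-Dawley rats, 180 ± 20 g, acclimatized one week, 3 per group. Oral dosing by feeding needle, adjusted to body weight; saline and carboxymethylcellulose served as controls. Killed 4 h after dosing; stomach opened along the greater curvature, rinsed with saline, and lesions scored under a magnifying glass.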

Mus musculus [6] = experiment: Analgesic activity in CD1 mouse assessed as inhibition of acetic acid-induced writhings at 20 mg/kg, po pretreated for 30 mins followed by acetic acid challenge for 5 mins and measured for 30 mins relative to control; type: functional
Procedure, shortened: (§3)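 Male Swiss CD1 mice, 4-5 weeks, 25 ± 5 g, acclimatized one week. Dose adjusted to body weight and given orally by feeding needle 30 min before i.p. acetic acid (25 mg/kg; 0.25 mL/25 g). NaCl solution served as control. […] Mean ± S.E.M., at least four mice; one-way ANOVA with Student-Newman-Keuls.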

HT-29 = experiment: Growth inhibition of human HT-29 cells by MTT assay; type: cell-based
Mus musculus [7] = experiment: Analgesic activity in CD1 mouse assessed as inhibition of acetic acid-induced writhings at 70 mg/kg, po pretreated for 30 mins followed by acetic acid challenge; type: functional, organism-based; settings: TDE = time-dependent effect; procedure, shortened: as §3
Mus musculus [8] = experiment: Analgesic activity in CD1 mouse assessed as inhibition of acetic acid-induced writhings at 70 mg/kg, po pretreated for 30 mins followed by acetic acid challenge for 5 mins and measured for 30 mins relative to control; type: functional; procedure, shortened: as §3
Rattus norvegicus [9] = experiment: Ulcerogenicity in Sprague-Dawley rat assessed as gastric lessions at 70 mg/kg, po measured after 4 hrs; type: toxicity, organism-based; settings: in vivo; procedure, shortened: as §2
Mus musculus [10] = experiment: Analgesic activity in CD1 mouse assessed as inhibition of acetic acid-induced writhings at 10 mg/kg, po pretreated for 30 mins followed by acetic acid challenge for 5 mins and measured for 30 mins relative to control; type: functional; procedure, shortened: as §3

SMILES	pIC50 [1]	inhibition in vivo at 70 mg/kg (Rattus norvegicus [2])	inhibition in vivo at 70 mg/kg (Rattus norvegicus [3])	Activity (Rattus norvegicus [4])	Activity (Rattus norvegicus [5])	inhibition in vivo at 20 mg/kg (Mus musculus [6])	pIC50 (HT-29)	inhibition (Mus musculus [7])	inhibition in vivo at 70 mg/kg (Mus musculus [8])	Activity (Rattus norvegicus [9])	inhibition in vivo at 10 mg/kg (Mus musculus [10])
CN1c2ccccc2Sc2ccc(CC(=O)O)cc21 [METIAZINIC ACID]	5.21	–	–	–	–	–	–	–	–	–	–
CS(=O)(=O)c1ccc(C(=O)c2ccc(Cl)cc2)cc1	5.28	18.9%	14.9%	Non-Toxic	–	–	–	–	–	–	–
COc1ccc2cc(S(C)(=O)=O)ccc2c1	7.40	34.6%	29.4%	Non-Toxic	Toxic	56.2%	< 3.70	Tde	60.1%	Non-Toxic	49.3%
CC(C)Cc1ccc(S(C)(=O)=O)cc1	5.15	9.5%	9.6%	Non-Toxic	–	–	–	–	–	–	–
CC(C(=O)O)c1cccc(Oc2ccccc2)c1 (configuration not stated) [FENOPROFEN]	5.56	–	–	–	–	–	–	–	–	–	–
CC(C(=O)O)c1cccc(C(=O)c2ccccc2)c1 (configuration not stated) [KETOPROFEN]	6.96	–	–	–	–	–	–	–	–	–	–
CN1c2ccccc2Sc2ccc(S(C)(=O)=O)cc21	5.87	–	–	Non-Toxic	–	–	–	–	–	–	–
CS(=O)(=O)c1ccc(C(=O)c2ccoc2)cc1	6.74	25.9%	27.6%	Non-Toxic	–	50.5%	< 3.70	Tde	64.9%	Non-Toxic	45.9%
CC(C)Cc1ccc(C(C)C(=O)O)cc1 (configuration not stated) [IBUPROFEN]	–	23.9%	–	–	–	53%	–	–	66.7%	–	48%
CS(=O)(=O)c1cccc(Oc2ccccc2)c1	5.31	25.4%	27.8%	Non-Toxic	–	–	–	–	–	–	–
COc1ccc2c(c1)c(S(C)(=O)=O)c(C)n2C(=O)c1ccc(Cl)cc1	6.41	32.5%	29.9%	Non-Toxic	–	–	< 3.70	–	–	–	–

From ChEMBL document CHEMBL4229432, “Synthesis and biological properties of aryl methyl sulfones” (Bioorg Med Chem, 2018)
